According to ChEMBL document CHEMBL3856282, “Design and synthesis of purine analogues as highly specific ligands for FcyB, a ubiquitous fungal nucleobase transporter” (Bioorg Med Chem, 2016):
Active and inactive are the calls of the source. The calls are words filed in the database; no cut-off is given here.

Legend:
Aspergillus nidulans [1] = assay: Inhibition of Aspergillus nidulans FcyB expressed in germinating conidiospores of UapA, UapC, AzgA, FurD, FurA, FcyB, CntA transporter deficient Aspergillus nidulans assessed as suppression of [2,8 3H]-hypoxanthine uptake at 0.5 mM after 1 min by scintillation counting method
Outline: (§1)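 Competition uptake in germinating conidiospores of a Δ7 strain carrying single-copy fcyB driven by the uapA promoter, selected by pabA1 complementation. 0.5 μM ³H-substrate (adenine for line 1, hypoxanthine for line 3) was added together with a 1000-fold excess (500 μM) of analogue. Uptake was stopped after 1 min by freezing, immediate centrifugation and washing. Three experiments, each in triplicate.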

Aspergillus nidulans [2] = assay: Inhibition of Aspergillus nidulans FcyB expressed in germinating conidiospores of UapA, UapC, AzgA, FurD, FurA, FcyB, CntA transporter deficient Aspergillus nidulans assessed as [2,8 3H]-adenine uptake at 0.5 mM after 1 min by scintillation counting method relative to control; design: scale not given: the % may be the effect or the level left; outline: as §1
[3] = Inhibition of Aspergillus nidulans FcyB expressed in germinating conidiospores of UapA, UapC, AzgA, FurD, FurA, FcyB, CntA transporter deficient Aspergillus nidulans assessed as suppression of [2,8 3H]-adenine uptake after 1 min by scintillation counting method
Outline: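 In germinating conidiospores of a Δ7 strain expressing only FcyB (uapA promoter), 0.5 μM ³H-adenine uptake was measured over 1 min against varying analogue concentrations. Ki was derived from IC50 by Cheng–Prusoff, Ki = IC50/(1+[S]/Km), with [S] as the fixed radiolabelled substrate concentration. Values are averages of at least three independent experiments with three replicates per concentration point.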

inhibition (Aspergillus nidulans [1]) | Activity (Aspergillus nidulans [2]) | Ki [3] | Compound
Active | < 10% | 21 µM | c1ccc(CNc2nccc3c2ncn3C2CCCC2)cc1
Active | < 10% | 5 µM | CC(C)n1cnc2c(NCc3ccccc3)nccc21
Active | < 10% | 95 µM | CN(C)CCNc1nccc2c1ncn2C1CCCC1
Active | < 10% | 72 µM | CC(C)n1cnc2c(NCCN(C)C)nccc21
Active | < 10% | 38 µM | CN1CCN(c2nccc3c2ncn3C2CCCC2)CC1
Active | < 10% | 18 µM | Nc1nccc2c1ncn2C1CCCC1
